Converted amounts (≈) assume the structure as drawn. Read-outs that look alike come from different tables or passages of the source.
How the values were obtained:
[1] = system: anti-mitragynine antibody; assay: Cross-reactivity study by CI-ELISA; type: binding, rabbit; conditions: for IC50 values: CI-ELISA, compounds at 0.001–50.0 μg/mL, 4PL fit; for cross-reactivity (%): calculated from IC50 values relative to mitragynine (eq 3)
Procedure, shortened: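 Plates coated overnight (16 h) at 4 °C with mitragynine-OVA at 0.25 μg/mL in PBS pH 7.4, washed three times in PBS, then blocked with 5% (w/v) skimmed blocker. Rabbit polyclonal IgG raised against C22-MG-cBSA was used at 1/1000 v/v in 0.05% Tween 20 and pre-incubated with test compound before transfer to wells. Detection used goat anti-rabbit-HRP at 1/2500 v/v.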

[2] = ELISA with pre-incubation (inhibition method); cited from earlier work
[3] = ELISA with pre-incubation (inhibition method); cited from earlier work; remark: listed apart in the source

Molecule | IC50 values [1] | cross-reactivity (%) [1] [%] | IC50 [2] [µg/mL] | IC50 [3] [µg/mL]
COC(=O)C1=CO[C@@H](C)[C@@H]2CN3CCc4c([nH]c5ccc(OC)cc45)[C@@H]3C[C@H]12 [aricine] | 9.819 | 1.90 | – | –
CN(C)CCCN1c2ccccc2Sc2ccc(Cl)cc21 [chlorpromazine] | – | – | 0.00058 (≈ 0.00182 µM) | –
CC1(C)C(C(=O)OC(C#N)c2cccc(Oc3ccccc3)c2)C1(C)C (centres unmarked) [fenpropathrin] | – | – | – | 0.34 (≈ 0.973 µM)
COC(=O)[C@H]1[C@H]2C[C@@H]3c4[nH]c5cc(OC)ccc5c4CCN3C[C@H]2C[C@@H](OC(=O)c2cc(OC)c(OC)c(OC)c2)[C@@H]1OC [reserpine] | 9.889 | 1.89 | – | –
corynantheidine | 1.854 | 10.08 | – | –
